According to ChEMBL document CHEMBL3286275, “Identification of 1-{2-[4-chloro-1'-(2,2-dimethylpropyl)-7-hydroxy-1,2-dihydrospiro[indole-3,4'-piperidine]-1-yl]phenyl}-3-{5-chloro-[1,3]thiazolo[5,4-b]pyridin-2-yl}urea, a potent, efficacious and orally bioavailable P2Y(1) antagonist as an antiplatelet agent” (Bioorg Med Chem Lett, 2014):
pIC50, pKi: −log10 of the molar value. ≈ marks a conversion by molar mass, not a printed value.

What was measured:
P2Y purinoceptor 1 [1] = target: T1, P2Y purinoceptor 1 (Homo sapiens, UniProt P47900); experiment: Antagonist activity at P2Y1 receptor in human platelets by FLIPR assay in presence of 2-methylthio-ADP
Method in brief: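 Washed human platelets with endogenous P2Y1; calcium signalling read by FLIPR with reduced protein (~0.1% BSA); agonist 2-methylthio-ADP at 1 µM; IC50 given as mean ± SD.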

P2Y purinoceptor 1 [2] = target: T1, P2Y purinoceptor 1; experiment: Binding affinity to P2Y1 receptor in human platelets
[3] = Aqueous solubility of the compound at pH 6.5; type: physicochemical; conditions: aqueous medium
Method in brief: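 Aqueous solubility taken on crystalline material: free base at pH 6.5, mono-methanesulfonic acid salt at pH 3.9.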

Liver microsome [4] = experiment: Metabolic stability in human liver microsomes assessed as compound remaining; type: ADME
Method in brief: (§1)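 Liver microsome stability: percent of compound remaining after incubation with […] (3 µM microsomes in some cases).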

Liver microsome [5] = experiment: Metabolic stability in human liver microsomes assessed as GSH adduct formation; type: ADME
Method in brief: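 Human liver microsomes incubated with glutathione to detect reactive intermediates; GSH adduct (M+GSH) measured as percent.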

Platelet = experiment: Inhibition of ADP-induced platelet aggregation in platelet-rich human plasma; type: functional
Method in brief: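 Human platelet-rich plasma; aggregation triggered by 10 µM ADP; IC50 determined.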

Liver microsome [6] = experiment: Metabolic stability in rat liver microsomes assessed as compound remaining; type: ADME; method in brief: as §1

T1 sequence (P47900 whole entry): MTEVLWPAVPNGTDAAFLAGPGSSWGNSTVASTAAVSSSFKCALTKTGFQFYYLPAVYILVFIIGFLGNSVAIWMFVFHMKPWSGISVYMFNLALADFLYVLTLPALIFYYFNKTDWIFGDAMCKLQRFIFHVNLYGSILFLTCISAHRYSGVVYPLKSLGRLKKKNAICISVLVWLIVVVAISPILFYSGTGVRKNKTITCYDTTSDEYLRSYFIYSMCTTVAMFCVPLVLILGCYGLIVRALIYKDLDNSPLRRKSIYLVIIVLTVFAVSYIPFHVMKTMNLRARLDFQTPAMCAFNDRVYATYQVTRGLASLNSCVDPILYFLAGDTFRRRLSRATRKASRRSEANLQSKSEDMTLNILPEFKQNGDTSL

Structure (SMILES): CC(C)(C)CN1CCC2(CC1)CN(c1ccccc1NC(=O)Nc1ccc(OC(F)(F)F)cc1)c1cccc(O)c12
- pIC50 (P2Y purinoceptor 1 [1]): < 6.82

Structure (SMILES): CC(C)(C)CN1CCC2(CC1)CN(c1ccccc1NC(=O)Nc1ccc(OC(F)(F)F)cc1)c1c(O)cccc12
- pKi (P2Y purinoceptor 1 [2]): 8.40
- solubility [3]: 30 µg/mL (≈ 52.8 µM)
- Stability (Liver microsome [4]): 80%
- pIC50 (P2Y purinoceptor 1 [1]): 9.64
- Stability (Liver microsome [5]): Unstable
- pIC50 (Platelet): 5.80
- Stability (Liver microsome [6]): 87%

Structure (SMILES): CN(C)S(=O)(=O)c1ccc(O)c2c1C1(CCN(CC(C)(C)C)CC1)CN2c1ccccc1NC(=O)Nc1ccc(OC(F)(F)F)cc1
- Stability (Liver microsome [4]): 21%
- pIC50 (P2Y purinoceptor 1 [1]): 9.89
- pIC50 (Platelet): 6.38
- Stability (Liver microsome [6]): 75%

Structure (SMILES): CC(C)(C)CN1CCC2(CC1)CN(c1ccccc1NC(=O)Nc1ccc(OC(F)(F)F)cc1)c1ccc(O)cc12
- pIC50 (P2Y purinoceptor 1 [1]): < 6.82

Structure (SMILES): CC(C)(C)CN1CCC2(CC1)CN(c1ccccc1NC(=O)Nc1ccc(C(F)(F)F)cc1)c1c(O)ccc(Cl)c12
- Stability (Liver microsome [4]): 93%
- pIC50 (P2Y purinoceptor 1 [1]): 10.10
- pIC50 (Platelet): 6.40
- Stability (Liver microsome [6]): 93%
